Measurements: publication PMC3748591 (Bioorganic & medicinal chemistry, 2011)

Columns and labels:
[1] = target: Human SphK1 (Homo sapiens, UniProt Q9NYA1); assay: Sphingosine kinase assay, in vitro inhibition of SphK1; type: biochemical; settings: initial screen at 100 μM inhibitor
[2] = target: T1, mouse SphK2 (Mus musculus, UniProt Q9JIA7); assay: Sphingosine kinase assay, in vitro inhibition of SphK2; type: biochemical; settings: initial screen at 100 μM inhibitor
T1 sequence (Q9JIA7 1-617): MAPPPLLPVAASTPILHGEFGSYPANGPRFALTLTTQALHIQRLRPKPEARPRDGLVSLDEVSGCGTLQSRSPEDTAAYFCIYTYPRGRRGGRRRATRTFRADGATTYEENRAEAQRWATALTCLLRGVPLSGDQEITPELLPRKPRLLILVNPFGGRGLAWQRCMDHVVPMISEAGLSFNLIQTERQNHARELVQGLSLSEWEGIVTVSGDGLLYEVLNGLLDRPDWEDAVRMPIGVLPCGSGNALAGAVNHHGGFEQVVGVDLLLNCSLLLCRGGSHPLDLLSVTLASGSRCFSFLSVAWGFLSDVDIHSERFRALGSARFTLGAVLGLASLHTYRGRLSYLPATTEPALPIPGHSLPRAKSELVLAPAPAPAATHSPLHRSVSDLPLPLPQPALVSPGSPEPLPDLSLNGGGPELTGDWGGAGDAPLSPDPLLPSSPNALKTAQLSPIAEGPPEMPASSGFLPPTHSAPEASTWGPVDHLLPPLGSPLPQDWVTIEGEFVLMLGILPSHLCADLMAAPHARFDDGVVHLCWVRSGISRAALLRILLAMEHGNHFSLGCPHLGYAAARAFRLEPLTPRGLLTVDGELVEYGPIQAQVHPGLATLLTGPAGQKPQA

[3] = test system: Akt and ERK phosphorylation; assay: Akt/ERK phosphorylation in U937 cells; type: cell-based, human; settings: different concentrations, 16 h (legend: 24 h), Western blot
How it was run: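 U937 cells pretreated with test compound at a range of concentrations for 24 h (legend; the methods say times "usually 2 h"). Cells were washed in PBS, Dounce-lysed, and equal protein run on 10% SDS–PAGE, then transferred to nitrocellulose. Blots were blocked in 5% milk/TBS pH 7.4 with 0.1% Tween 20, probed 1 h with anti-ERK, p-ERK, Akt, p-Akt and β-actin (1:1000), then HRP anti-IgG (1:2000), with chemiluminescent detection. PD098059 (10 μM) served as ERK positive control.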

[4] = test system: U937 cells; assay: S1P levels in U937 cells; type: cell-based, human; settings: LC/MS, data not shown
[5] = target: T2, SphK2 (Homo sapiens, UniProt Q9NRA0); assay: FTY720 phosphorylation in intact U937 cells; type: cell-based; settings: U937 cells exposed to FTY720 and 10 μM inhibitor, 2 h; cell pellet, LC/MS
T2 sequence (Q9NRA0 1-654): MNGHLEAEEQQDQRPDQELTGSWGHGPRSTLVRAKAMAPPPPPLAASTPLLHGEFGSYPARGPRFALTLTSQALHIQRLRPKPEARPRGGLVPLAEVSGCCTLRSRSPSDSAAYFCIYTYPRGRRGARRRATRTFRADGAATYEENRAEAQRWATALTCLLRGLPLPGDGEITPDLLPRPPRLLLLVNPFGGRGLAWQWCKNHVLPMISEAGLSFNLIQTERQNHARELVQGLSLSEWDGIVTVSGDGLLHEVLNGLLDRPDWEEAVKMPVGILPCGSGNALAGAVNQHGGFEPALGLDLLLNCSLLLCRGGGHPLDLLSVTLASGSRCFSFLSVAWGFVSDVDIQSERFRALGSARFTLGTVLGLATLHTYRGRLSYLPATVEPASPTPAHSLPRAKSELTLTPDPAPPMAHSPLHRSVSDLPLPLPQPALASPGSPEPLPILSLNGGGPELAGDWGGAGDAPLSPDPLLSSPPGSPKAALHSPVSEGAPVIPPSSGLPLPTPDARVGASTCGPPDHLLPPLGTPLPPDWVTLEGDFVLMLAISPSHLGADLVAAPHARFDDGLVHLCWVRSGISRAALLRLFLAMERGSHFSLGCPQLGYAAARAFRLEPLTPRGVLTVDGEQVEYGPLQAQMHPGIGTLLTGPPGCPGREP
How it was run: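 Cultured U937 cells were given exogenous FTY720 plus 10 μM test compound for 2 h, then pelleted by centrifugation. Pellet FTY720 and FTY720-P were measured by LC/ESI-MS/MS: C18 reverse phase, water/methanol/formic acid gradient, 1 mL/min. MRM was 308.4→255.1 and 388.4→255.1, with C17S1P and C17-sphingosine as internal standards, quantified by peak area. Results are moles per million cells, means ± SD of three independent experiments, unpaired two-tailed t-test.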

Sequence of Human SphK1 (Q9NYA1 whole entry): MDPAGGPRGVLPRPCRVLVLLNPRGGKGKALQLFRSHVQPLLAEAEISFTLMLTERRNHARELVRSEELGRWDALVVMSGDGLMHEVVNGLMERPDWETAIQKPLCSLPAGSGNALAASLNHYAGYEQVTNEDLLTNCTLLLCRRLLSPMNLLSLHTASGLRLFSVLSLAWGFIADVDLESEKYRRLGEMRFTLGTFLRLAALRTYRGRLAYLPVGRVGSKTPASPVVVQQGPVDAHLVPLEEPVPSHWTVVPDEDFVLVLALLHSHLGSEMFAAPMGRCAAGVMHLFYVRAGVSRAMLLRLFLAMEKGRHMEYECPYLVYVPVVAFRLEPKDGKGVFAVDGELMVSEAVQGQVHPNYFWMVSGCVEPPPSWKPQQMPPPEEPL

Row | Compound | inhibition of SphK1, result in words [1] | inhibition of SphK2, result in words [2] | accumulation of FTY720 in cells [5] | production of FTY720-P [5] | Akt phosphorylation [3] | ERK phosphorylation [3] | S1P levels [4]
1 | CCCCCCCCc1ccc(C2CCC(O)(C[N+](=O)[O-])CC2)cc1 (centres unmarked) [Compound 7, 1-(Nitromethyl)-4-(4-octylphenyl)cyclohexanol] | inactive against SphK1 | did not cross the 50% threshold | – | – | – | – | –
2 | CCCCCCCCc1ccc([C@H]2CC[C@H](O)CC2)cc1 [Compound 9, (1r,4r)-4-(4-Octylphenyl)cyclohexanol] | inactive against SphK1 | did not cross the 50% threshold | – | – | – | – | –
3 | CCCCCCCCc1ccc([C@H]2CC[C@H]([N+](C)(C)C)CC2)cc1.[I-] [trans-12a, (1r,4r)-N,N,N-trimethyl-4-(4-octylphenyl)cyclohexanaminium iodide] | – | – | exaggerated the accumulation | significantly suppressed | dose-dependent decrease | quantitatively inhibited | no change
4 | CCCCCCCCc1ccc([C@H]2CC[C@H]([N+](C)(C)CCC)CC2)cc1.[I-] [trans-12b, (1r,4r)-N,N-Dimethyl-4-(4-octylphenyl)-N-propylcyclohexanaminium iodide] | – | – | exaggerated the accumulation | significantly suppressed | complete disappearance of p-Akt band | quantitatively inhibited | no change

Further lines, with some results ahead:

Row | inhibition of SphK1, result in words [1] | inhibition of SphK2, result in words [2] | accumulation of FTY720 in cells [5] | production of FTY720-P [5] | Compound | Akt phosphorylation [3] | ERK phosphorylation [3] | S1P levels [4]
5 | inactive against SphK1 | did not cross the 50% threshold | – | – | CCCCCCCCc1ccc(C2CCC(=CC(=O)OC)CC2)cc1 (centres unmarked) [Compound 5, Methyl 2-(4-(4-octylphenyl)cyclohexylidene)acetate] | – | – | –
6 | inactive against SphK1 | did not cross the 50% threshold | – | – | CCCCCCCCc1ccc(C2CCC(=CCO)CC2)cc1 (centres unmarked) [Compound 6, 2-(4-(4-Octylphenyl)cyclohexylidene)ethanol] | – | – | –
7 | inactive against SphK1 | did not cross the 50% threshold | – | – | CCCCCCCCc1ccc(C2CCC(=NO)CC2)cc1 (centres unmarked) [Compound 8, 4-(4-Octylphenyl)cyclohexanone oxime] | – | – | –
